Compound activity as filed in PubChem.
Sampled rows, rich in hits. Any-hit rate of the full collection: about 4.4%.
MPTP inh: blocks calcium-induced mitochondrial swelling; actives 1.4% (n = 360,000); isolated mouse mitochondria, Ca2+ swelling absorbance, 30 min; inhibition, % at 10 µM;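 active = inhibition of 50% or more, scaled per plate between neutral and stimulator controls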;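 also: 0% = DMSO wells given calcium and 100% = 1 mM EGTA wells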
NR3A LBD binder: NR3A (human) ligand-binding domain modulation; NR3A LBD differential scanning fluorimetry, Tm shift; 0% = protein alone, 100% = glycine-bound protein; Tm shift relative to glycine control, % at 25 µM; actives 2.5% (n = 340,000); AID 1259313;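 active = melting temperature shift of at least 10% of the positive control shift, at one fixed dose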
EBI2 block: EBI2 (human) antagonism; inhibition, % at 5 µM; actives 0.81% (n = 360,000); EBI2 beta-arrestin recruitment, luminescence, 7a,25-OHC stimulated; in the data active = inhibition above about 38%;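 also: enzyme fragment complementation signal reports receptor beta-arrestin coupling in cells; 0% = agonist plus DMSO wells and 100% = wells without agonist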
Target sequence (P32249 whole entry, looked up, the tested form may be a part): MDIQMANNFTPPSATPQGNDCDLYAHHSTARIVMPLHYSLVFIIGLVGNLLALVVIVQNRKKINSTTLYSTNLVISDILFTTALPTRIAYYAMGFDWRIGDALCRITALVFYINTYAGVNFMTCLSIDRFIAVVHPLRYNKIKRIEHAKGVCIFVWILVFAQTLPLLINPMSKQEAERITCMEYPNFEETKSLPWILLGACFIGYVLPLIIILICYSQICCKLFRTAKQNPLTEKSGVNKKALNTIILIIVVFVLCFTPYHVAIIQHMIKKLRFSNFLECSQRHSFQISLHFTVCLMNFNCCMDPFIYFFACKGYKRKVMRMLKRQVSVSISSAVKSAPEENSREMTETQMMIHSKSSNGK
SENP1 inh: blocks the human SENP1 SUMO protease catalytic domain; Q9P0U3; recombinant SENP1 catalytic domain, CyPet-SUMO1-YPet FRET cleavage; inhibition, % at 10 µM; actives 0.21% (n = 360,000); AID 624204;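 active = inhibition at least 30% at 10 µM, raw YFP signal under a set limit, fluorescence ratio 0.5 to 1.5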;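 also: 0% = enzyme with DMSO and 100% = no enzyme wells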
Target sequence (Q9P0U3 419-644 limits assumed): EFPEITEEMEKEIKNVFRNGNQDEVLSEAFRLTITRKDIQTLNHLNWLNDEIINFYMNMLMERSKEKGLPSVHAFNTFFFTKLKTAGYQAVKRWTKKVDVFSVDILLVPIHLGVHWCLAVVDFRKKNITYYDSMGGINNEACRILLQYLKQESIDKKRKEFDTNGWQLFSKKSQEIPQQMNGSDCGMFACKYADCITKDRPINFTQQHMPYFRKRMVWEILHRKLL
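Test system: recombinant human SENP1 catalytic domain, His6-tagged / Medium: pH 8 Tris buffer with EDTA, NaCl, BME, BSA, NP40, catalase / Also added: SUMO1 FRET substrate flanked by Cypet and Ypet, 25 nM / Times: 50 min reaction at room temperature / Signal: FRET, CFP and YFP emission / Control set: no-enzyme low control and enzyme-plus-DMSO high control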
An asterisk follows results filed as active; nt = no result shown.

SMILES	MPTP inh	NR3A LBD binder	EBI2 block	SENP1 inh
CCCOc1ccc(N2C(=O)CC(N(Cc3ccc(OC)cc3)C(=S)Nc3ccccc3)C2=O)cc1 (stereo unspecified)	-19.7	24.2*	7.5	1.9
COc1ccc(C(=O)NCc2nnc(SCC(=O)NCc3ccc(F)cc3)o2)cc1	-0.7	11.2*	4.7	3.7
Cc1ccc(Nc2nc(N)c3ccccc3n2)cc1Cl	1.3	38.9*	-12.5	-2.7
Cc1ccc(NC(=O)c2ccc(C)cc2)cc1	2.5	-10.9	3.6	1.4
COc1ccccc1OCC(=O)O	-5.4	-0.2	-5.3	-0.6
O=C(Nc1ccccc1)c1ccc(-c2ccc(Br)cc2)o1	27.9	18.8*	0.0	3.6
Fc1ccc(N/N=C/c2ccncc2)c(F)c1	0.1	22.6*	0.7	2.9
CCOC(=O)/C(C#N)=C/c1cc2ccc(C)cc2nc1Cl	0.5	4.4	-2.1	2.2
COC(=O)c1cc2oc(C)cc2n1CC(=O)N(C)c1ccccc1	0.1	10.6*	11.6	-0.3
COc1ccccc1-n1nc(C)c(-c2ccccc2)c1N	-1.9	0.1	-2.6	2.2
CCOc1cc(CNCc2cccs2)cc(Br)c1OCC	13.6	0.7	-0.1	2.3
CCOc1ccc(Nc2nc(N)c3ccccc3n2)cc1	-0.6	27.6*	5.8	0.7
O=C(Nc1cccc([N+](=O)[O-])c1)c1ccc(-c2ccccc2)cc1	6.3	25.4*	0.4	3.4
O=C(Nc1ccc(N2CCOCC2)c(S(=O)(=O)Nc2ccccc2Cl)c1)c1ccc(F)cc1	3.5	4.0	9.0	-2.0
Cc1cccc(OCC(=O)NC(=S)Nc2ccccc2N2CCOCC2)c1C	0.0	15.9*	26.0	4.1
Oc1ccc(-c2csc(Nc3ccccn3)n2)cc1O	4.0	33.4*	1.0	-1.2
COc1ccc(Cl)cc1S(=O)(=O)Nc1ncn[nH]1	0.8	-3.7	2.8	2.3
COC(=O)c1cc(S(=O)(=O)Nc2nn(C)c3ccccc23)oc1C	1.9	11.0*	-12.4	0.3
Cc1ccc(NC(=O)c2ccc(N/N=C/c3cccc(O)c3)c([N+](=O)[O-])c2)cc1	6.6	255.7*	8.1	7.8
NC(=O)Cc1ccc(C(=O)c2ccccc2)s1	-1.5	-0.4	-3.2	-0.5
COc1cc(C2c3c([nH]c(=O)[nH]c3=O)Nc3ccc4ccccc4c32)cc(OC)c1OC (stereo unspecified)	0.1	30.1*	-14.1	-3.2
Cc1cccc(NS(=O)(=O)c2ccc(NC(=O)CN(c3cc([N+](=O)[O-])ccc3C)S(C)(=O)=O)cc2)c1	-2.3	22.0*	85.5*	0.2
Oc1c(C(c2ccccc2Cl)N2CCCC2)ccc2cccnc12 (stereo unspecified)	1.8	-2.4	50.9*	-4.1
CC(=O)Oc1ccc(/C(C)=N/N2CCN(Cc3ccc(C)cc3)CC2)cc1	0.7	0.7	-6.3	2.1
Cc1cccc(NC(=O)c2cccc(NS(=O)(=O)c3ccc(Cl)cc3)c2)c1	-0.4	12.0*	-2.9	-1.4
SMILES	MPTP inh	NR3A LBD binder	EBI2 block	SENP1 inh
Cc1ccc(S(=O)(=O)N2CCN(Cc3ccccc3C(F)(F)F)CC2)cc1	-0.7	20.2*	-0.3	1.3
CC1=C(C)CC(C(=O)Nc2cccc(Cl)c2)C(C(=O)O)C1 (stereo unspecified)	0.1	-1.3	-3.4	0.7
O=C(N/N=C/c1cc(Br)cc([N+](=O)[O-])c1O)c1ccc(NC(=O)c2ccc(F)cc2)cc1	17.3	18.3*	17.9	3.4
C[C@H](CO)N1C[C@H](C)[C@H](CN(C)Cc2ccc(Oc3ccccc3)cc2)Oc2ccc(NC(=O)Nc3cccc4ccccc34)cc2CC1=O	0.9	12.2*	1.2	-1.4
COc1cccc(/C=N/NC(=O)c2[nH]nc3c2CCc2ccccc2-3)c1	16.3	25.7*	25.2	2.7
Cc1cc(C)cc(NC(=S)N2CCN(c3ncc(C(F)(F)F)cc3Cl)CC2)c1	28.7	-10.5	6.8	2.6
O=C(COC(=O)Cc1ccsc1)Nc1ccc(Cl)cn1	-1.8	0.4	-3.9	4.1
CC1=CC(C)(C)[N+](C)(C)c2ccc(C)cc21	-0.7	1.5	-9.2	0.8
CC(=O)Nc1ccc2cc3ccc(NC(C)=O)cc3nc2c1	0.3	10.3*	-8.6	-26.6
O=c1oc2ccccc2c(NCc2ccccc2F)c1[N+](=O)[O-]	-5.9	0.4	-10.9	3.9
CC(=O)Nc1ccc(Nc2nc(-c3c(C)nc4ccccn34)cs2)cc1	31.3	13.5*	-14.8	-7.2
O=C(/C=C/c1ccc(S(=O)(=O)N2CCOCC2)cc1)Nc1cc(F)ccc1F	1.6	31.7*	2.0	4.0
O=C(COC(=O)/C=C/c1cccs1)Nc1ccc(F)cc1	-3.2	16.1*	-5.8	3.5
COc1cc(/C=C/C(=O)OCC(=O)c2c[nH]c3ccccc23)ccc1OC(F)F	1.0	28.6*	14.0	-3.7
Cc1cccc2c1-c1sc(C(=O)Nc3nccs3)cc1CO2	0.6	-4.7	11.4	-122.2
COc1cc(OC)cc(C(=O)Nc2ccc(-c3nc4ccccc4o3)cc2)c1	0.2	19.9*	4.5	-1.5
COc1ccc(Cl)cc1-n1c(C)ccc1C	0.9	-5.9	-5.4	-16.3
O=C(NC(=S)Nc1ccccc1Br)C1CCCCC1	-0.9	12.6*	-0.1	7.5
CC(=O)Nc1ccc(S(=O)(=O)Nc2cccc(C(=O)NC(C)(C)C)c2)cc1	-3.2	12.5*	-5.1	1.4
COc1ccccc1OCCNC(=O)C1CC(=O)N(c2cccc(SC)c2)C1 (stereo unspecified)	-1.2	16.8*	-0.6	-0.6
O=c1c2ccccc2oc2cc(Br)ccc12	-1.0	12.6*	-17.0	-5.2
COc1ccc(-c2nc(N=Nc3ccc(O)cc3)n[nH]2)cc1	-1.6	13.2*	6.9	3.8
COC(=O)c1cccc(NC(=O)c2cccc([N+](=O)[O-])c2)c1	1.2	0.7	11.9	0.6
Cc1ccc(CNC(=O)Nc2ccc(Cl)cc2)cc1	11.0	-0.6	8.6	3.2
Cc1cccc(CCNC(=O)CC2C(=O)NCCN2Cc2ccccc2C)n1 (stereo unspecified)	-0.8	0.7	1.5	-7.7
SMILES	MPTP inh	NR3A LBD binder	EBI2 block	SENP1 inh
O=C(/C(=N/N=C/c1ccc(O)c(O)c1O)c1ccccc1)c1ccccc1	16.8	18.1*	-1.0	2.0
COC(=O)c1ccc(CSc2nc3ccccc3c(=O)n2C)o1	1.9	1.3	1.6	15.2
Cc1[nH]c2ccccc2c1N=Nc1cc(C(=O)O)cc(C(=O)O)c1	-0.1	-0.4	-4.8	0.0
COc1ccc(/C=C/C(=O)Nc2ccc3c(c2)CCC3)cc1OC	0.8	-3.5	17.4	4.6
Cc1ccc(-c2[nH]nc3c2C(c2ccsc2)C(C#N)=C(N)O3)cc1 (stereo unspecified)	6.8	12.5*	10.7	1.3
OCCCNC(=S)Nc1ccc(Oc2ccccc2)cc1	2.2	-5.8	-18.1	2.5
COCCNC(=O)CN(c1ccc(OC)c(OC)c1)S(=O)(=O)c1ccc(C)cc1	-3.4	14.0*	-7.8	-0.3
